# Compound activity as filed in PubChem BioAssay.
# Most compounds without a hit are left out; they make up all but 0.85% or so of the library.
# zfTRPN1 agonist: zebrafish TRPN1 channel agonists, primary screen, cell-based, HEK293, calcium fluorescence | transient receptor potential cation channel N1 (TRPN1/NompC), Danio rerio | activation, % at 3 µM | actives 0.18% (n = 220,000) | HEK293 zebrafish TRPN1-YFP, Fluo-8 calcium fluorescence; 100% = response to 87 µM carbachol;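 active = activation above its plate's cutoff, the mean activation of test wells on that plate plus 3 SD, cut at about 19% in these data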;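 also: 0% = DMSO alone and 100% = 87 µM carbachol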
#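 Material – zebrafish TRPN1-YFP in HEK293 cells · Doses – 3 µM single point · Schedule – dye 1 h 37 °C plus 30 min RT · Signal – Fluo-8 calcium fluorescence, excitation 470-495 nm, emission 515-575 nm · Read-out – % activation versus carbachol response · Control set – carbachol high, DMSO low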
# OXTR agonist: human OXTR agonists, primary screen, fluorescence, CHO-OTR cells, Fluo-8 calcium; activation, % at 3 µM; Oxytocin receptor (Homo sapiens), P30559; Fluo-8 calcium fluorescence; normalized: DMSO 0%, oxytocin 100%; actives 0.32% (n = 320,000);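 active = activation above the mean of all tested compounds plus 3 SD, cutoff set per screening run, cut at about 20% in these data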;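 also: peak over basal fluorescence ratio from a 100 s FLIPR kinetic read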
# OXTR potentiate: human OXTR potentiators, primary screen, fluorescence, CHO-OTR cells, Fluo-8 calcium; Fluo-8 calcium fluorescence, potentiator mode; 0% = oxytocin EC15, 100% = EC100; activation, % at 3 µM; actives 0.061% (n = 320,000); Oxytocin receptor (Homo sapiens), P30559; AID 2445, 2010;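 active = activation above that plate's cutoff, the mean activation of tested compounds plus 3 SD, cut at about 6.6% in these data, passing the limit was not always enough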;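 also: 100% uses oxytocin at 75 nM as the full agonist control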
#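 Assay system: CHO cell line stably expressing human OTR. Reagent: EC15 oxytocin agonist. Dosing: single dose, 3.0 µM nominal final compound concentration. Timing: compound 6 min at room temperature before oxytocin, 100 s read. Signal: kinetic Fluo-8 calcium fluorescence. Controls: oxytocin EC15 low and EC100 high.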
# V1aR counter: agonists of human V1a receptor, primary screen, counter-screen for OXTR agonist project, fluorescence, CHO-V1R cells. Vasopressin V1a receptor (Homo sapiens), P37288. activation, % at 3 µM. actives 0.25% (n = 320,000). Fluo-8 calcium fluorescence, agonist mode; 0% DMSO, 100% 3 nM vasopressin. AID 2797, 2010;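 active = activation above the mean activation of all tested compounds plus 3 SD, per screening run, cut at about 20% in these data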;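 also: signal is peak over basal fluorescence ratio across a 100 second FLIPR read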
# CRFBP-R2 agonist: agonists of CRF-BP/CRF-R2 complex, primary screen, cell-based, HEK293, calcium dye fluorescence, uHTS | CRF-binding protein / CRF receptor 2 complex (human) | calcium dye fluorescence (FLIPR); percent of saturating CRF peptide response | activation, % at 13.2 µM | actives 0.46% (n = 350,000);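 active = activation of at least 50%, plus an integration ratio under a set limit after plate pattern correction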;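 also: plate controls were neutral control wells without compound for no effect and CRF at EC100 for full effect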
# TRPML3 agonist: human TRPML3 channel agonists, primary screen, cell-based, HEK293 TRPML3-YFP, Fluo-8 calcium fluorescence, 3 µM. Mucolipin-3 (Homo sapiens), Q8TDD5. 100% = the carbachol control signal. activation, % at 3 µM. actives 0.29% (n = 220,000). AID 1448, 2008;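 active = activation above its plate's cutoff, the mean activation of the plate's test wells plus 3 SD, cut at about 12% in these data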;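 also: 0% = DMSO only wells and 100% = carbachol wells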
# Target sequence (Q8TDD5 whole entry, looked up): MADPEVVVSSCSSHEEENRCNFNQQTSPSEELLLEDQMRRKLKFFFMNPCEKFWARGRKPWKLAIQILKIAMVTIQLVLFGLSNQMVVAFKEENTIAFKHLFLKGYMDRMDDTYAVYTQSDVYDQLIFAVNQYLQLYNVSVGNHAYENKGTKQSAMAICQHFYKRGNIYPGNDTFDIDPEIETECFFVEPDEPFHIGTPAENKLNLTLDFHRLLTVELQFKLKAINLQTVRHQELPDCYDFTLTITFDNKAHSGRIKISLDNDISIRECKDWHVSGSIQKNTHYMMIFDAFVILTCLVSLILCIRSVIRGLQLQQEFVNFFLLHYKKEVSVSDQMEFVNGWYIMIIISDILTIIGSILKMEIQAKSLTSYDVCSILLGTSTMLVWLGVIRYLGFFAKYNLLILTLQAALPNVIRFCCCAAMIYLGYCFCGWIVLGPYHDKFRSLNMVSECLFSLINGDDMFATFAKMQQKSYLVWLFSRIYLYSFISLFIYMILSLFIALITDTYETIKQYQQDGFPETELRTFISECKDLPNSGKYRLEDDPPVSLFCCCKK
#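 Test system: HEK293 cells stably carrying human TRPML3-YFP; Doses: single dose, 3 µM final nominal compound, 0.3% DMSO final; Schedule: dye loading 1 h 37 °C then 30 min ambient, 125 s read; Technique: Fluo-8 calcium fluorescence; Benchmarks: high control carbachol 87 µM, low control DMSO.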
# Numbers without * were called inactive; · = no result given.
SMILES,zfTRPN1 agonist,OXTR agonist,OXTR potentiate,V1aR counter,CRFBP-R2 agonist,TRPML3 agonist
CCN1/C(=C/c2ccc3cc(C)ccc3[n+]2CC)Sc2ccc3sccc3c21,·,5,-4,7,43,·
CC(=O)Nc1ccc(OCC(O)Cn2c3ccccc3c3ccccc32)cc1 (configuration not stated),8,17,-16,20,5,3
Cc1cc(C)c2c(N)c(C(=O)Nc3ccccc3F)sc2n1,·,-1,-3,0,-2,·
COc1cccc(N2CCN(c3ccc4nnc(CCC(=O)N5CCC(C)CC5)n4n3)CC2)c1,·,-2,-16,-1,0,·
CN(c1ccccc1)S(=O)(=O)c1cccc2ccccc12,·,-2,-13,0,1,·
CN1C(=O)/C(=C\c2ccc(N(C)C)cc2)OC1=S,·,·,·,·,211*,·
CCCC1=NN2C(=N)/C(=C\c3cc(C)n(-c4cc(C)cc(C)c4)c3C)C(=O)N=C2S1,0,9,-11,9,51*,0
CN(C)C(CNS(=O)(=O)c1ccc(Cl)cc1F)c1ccco1 (configuration not stated),·,1,-3,1,0,·
Cc1cccc(-n2c(C)cc(/C=C3\C(=N)N4N=C(CC(C)C)SC4=NC3=O)c2C)c1,1,0,-7,1,71*,1
Nc1ccc(O)c(C(=O)O)c1,·,1,-9,0,·,·
CN1/C(=C\C=C(/C#N)C(=O)Nc2ccccc2F)C(C)(C)c2ccccc21,1,7,-14,8,257*,2
COc1ccccc1NS(=O)(=O)c1cc(C(=O)NCc2ccncc2)ccc1C,·,0,-16,0,-3,·
CCCN(CCC)S(=O)(=O)c1ccc(C(=O)Nc2nnc(-c3cccc(OC)c3)o2)cc1,1,-2,-1,0,100*,1
CCOC(=O)c1ccc(/C=C2/C=C(c3ccccc3)N(c3ccc(Cl)c(C(=O)O)c3)C2=O)cc1,3,14,-5,11,96*,2
CC[C@H](C)[C@H](NC(=O)CNC(=O)COc1cc2c(c3oc(=O)cc(C)c13)CCC(C)(C)O2)C(=O)O,·,1,-8,1,-1,·
Clc1ccc(-c2nnc(Sc3nc4ccccc4o3)c3ccccc23)cc1,0,-2,1,-1,0,0
CCOC(=O)c1sc(NC(=O)CSc2n[nH]c(-c3ccncc3)n2)c(C#N)c1C,9,18,-20,10,-5,2
Cc1c(O)cc2c(c1O)C(=O)CC(c1ccccc1)O2 (configuration not stated),·,59*,-10,48*,105*,·
CN1CCC[C@@H]1CCNC(=O)c1cccc2c1C(=O)c1ccc(N3CCCC3)cc1S2(=O)=O,·,4,-8,2,14,·
CC1CCN(c2ccc3c(c2)S(=O)(=O)c2cccc(C(=O)NCc4cccc(F)c4)c2C3=O)CC1,·,50*,-10,38*,92*,·
CCOC(=O)c1cc([N+](=O)[O-])sc1NC(=O)c1ccc(S(=O)(=O)N2CC3(C)CC2CC(C)(C)C3)cc1 (configuration not stated),-1,0,-3,1,152*,0
CCN(c1ccc(N=Cc2c(O)n(Cc3ccc(OC)cc3)c(=O)c3ccccc23)cc1)C(C)C,0,·,·,·,127*,1
CCN1/C(=C/c2ccc3cccc(C)c3[n+]2CC)Sc2ccccc21,32*,18,-11,11,205*,18*
CCC/C(C#Cc1ccc(N(C)C)cc1)=C1/c2ccccc2C(=O)N1c1ccccc1,·,9,-10,9,79*,·
Cc1nnc(SCC(=O)c2cc(C)n(C3CC3)c2C)s1,1,-1,4,-1,52*,4
SMILES,zfTRPN1 agonist,OXTR agonist,OXTR potentiate,V1aR counter,CRFBP-R2 agonist,TRPML3 agonist
Cc1ccc(C(C)C)c2c1C(c1ccc3c(c1)OCO3)CC(=O)O2 (configuration not stated),·,·,·,·,66*,·
COc1ccc(N=Cc2sc(O)c3ccccc23)cc1,33*,58*,-25,77*,271*,28*
COc1ccccc1N1C(=O)c2cccc3c(C(=O)O)ccc(c23)C1=O,-1,2,5,0,2,0
Cc1sc(NC(=O)c2sc3nc4c(C)cccc4cc3c2N)c(C#N)c1C,0,14,-7,8,88*,0
O=C(COC(=O)c1ccc(F)cc1Cl)NC1CCS(=O)(=O)C1 (configuration not stated),·,0,2,0,0,·
CCc1ccc(N/C(=N/c2nc(C)cc(C)n2)NC(C)=O)cc1,·,-3,-3,-1,-1,·
COc1ccc2c(n1)Sc1nc3ccccc3nc1N2,57*,86*,-21,56*,228*,29*
COc1ccc(N=Cc2c(O)c3ccccc3n2C(C)=O)cc1,3,2,-5,1,99*,1
O=C(C1=NN(c2ccccc2)C2C(=O)N(c3cccc(Cl)c3)C(=O)C12)c1ccccc1 (configuration not stated),3,7,-7,6,116*,2
COc1ccc(Br)cc1CNC(=O)Cc1c(C(=O)O)[nH]c2ccc(Cl)cc12,1,0,-4,1,-2,-1
O=C1c2ccccc2-c2cccc(NS(=O)(=O)c3ccc(C(F)(F)F)cc3)c21,0,1,-7,3,97*,1
CC(OC(=O)CCCC(=O)Nc1ccccc1)C(=O)c1ccccc1 (configuration not stated),·,2,-1,3,-4,·
O=C(Nc1ccc(OCC(F)(F)C(F)F)c(C(F)(F)F)c1)c1ccccc1O,11,17,-22,14,60*,2
Cc1cccc(NC(=O)c2ccccc2O)c1C,2,7,-10,5,21,1
O=C1/C(=C\c2c(NCCOCCO)nc3ccccn3c2=O)SC(=S)N1Cc1ccco1,·,40*,-27,56*,102*,·
CCC1=C(Nc2ccccc2)COC1=O,·,·,·,·,20,·
Cc1cccc(C(=O)NNC(=S)NC(=O)c2cccs2)c1,·,65*,-19,63*,154*,·
Cn1c2ccccc2c2cc(/C=N/NC(=O)c3ccc(O)cc3O)ccc21,·,-1,-6,0,-1,·
CCN1C(=O)C(=CC=CN(C)c2ccccc2)SC1=S,·,·,·,·,103*,·
Cc1cc(C)c(OCC(=O)Nc2ccccc2N2CCOCC2)c(C)c1,24*,14,-12,18,53*,15*
